# Published values collected from several papers.
# Each line is one published result; the experiments were not run side by side.
# Target: cGMP-dependent protein kinase 2 (PRKG2, Homo sapiens, UniProt Q13237)
SMILES,observed,mode,technique,tested at,endpoint,result
O=C(NCCCC1CCCCC1)c1ccc(CNC(=O)c2cnn(-c3ccccc3)c2C(F)(F)F)cc1,cell-free assay,,competition with immobilised ligand,0.1 µM,remaining binding,89%
Nc1ncnc2occ(-c3ccc(NC(=O)Nc4cc(C(F)(F)F)ccc4F)cc3)c12,cell-free assay,inhibitor,,20 µM,remaining signal,76%
COc1cccc(CNC(=O)c2nc3scc(COCc4ccc(C(=O)O)cc4)c3c(=O)[nH]2)c1,cell-free assay,,competition with immobilised ligand,1 µM,remaining binding,100%
C=CC(=O)Nc1cc(Nc2nccc(Nc3cc(Cl)c(F)cc3C(C)(C)O)n2)c(OC)cc1N1CC[C@@H](N(C)C)C1,enzyme activity,inhibitor,,1 µM,inhibition,-8%
CC(C)(C)c1nc2c(s1)c1nc(N)ncc1c1ccc(NS(=O)(=O)c3c(F)cccc3F)c(F)c12,enzyme activity,inhibitor,radiometric,1 µM,remaining activity,102%
CSc1cccnc1N1CCN(Cc2nc3ccccc3[nH]2)CC1,cell-free assay,,competition with immobilised ligand,1 µM,remaining binding,94%
Cc1ccc(C(=O)NCc2ccsc2)cc1C#Cc1cn(C(C)C)c2ncnc(N)c12,enzyme activity,inhibitor,,1 µM,activity vs control,112%
C#Cc1cccc(Nc2ncnc3cc(OCCOC)c(OCCOC)cc23)c1,cell-free assay,,,0.5 µM,remaining signal,107%
CN(C)C1CCN(CC#Cc2nn(C3CCCC3)c3nc(NCc4ccccc4)ncc23)C1 (stereo not drawn),enzyme activity,inhibitor,FRET,1 µM,inhibition,6%
COc1cc2ncnc(Nc3ccc(Oc4ccccc4)c(C)c3C)c2cc1OC,enzyme activity,inhibitor,,1 µM,inhibition,2%
O=C(Nc1cnn(-c2csc(C(=O)NC3COC3)c2)c1)Nc1ccccc1Cl,enzyme activity,inhibitor,,5 µM,remaining activity,101%
Cc1ccc(C(=O)Nc2ccc(CN3CCN(C)CC3)c(C(F)(F)F)c2)cc1C#Cc1cnc2cccnn12,enzyme activity,inhibitor,,23.5 nM,remaining activity,82%
CO[C@H]1CC[C@H](CNc2ccc(S(=O)(=O)NC(=O)c3ccc(N4CCN(CC5=C(c6ccc(Cl)cc6)CC(C)(C)CC5)CC4)cc3Oc3cnc4[nH]ccc4c3)cc2[N+](=O)[O-])CC1,cell-free assay,,competition with immobilised ligand,1 µM,remaining binding,90%
N#CCCc1ccc2c(c1)-c1[nH]c3ccc([N+](=O)[O-])cc3c1CC(=O)N2,cell-free assay,,,0.5 µM,remaining signal,93.9%
CN(C)c1ncnc(-c2ccc3nc(Nc4cc(CN5CCN(C(=O)CC(F)(F)F)CC5)ccn4)[nH]c3c2)c1Cl,cell-free assay,,competition with immobilised ligand,1 µM,remaining binding,40%
Cn1cnc(Br)c1C1=CN(c2ncnc3[nH]cnc23)CCS1,enzyme activity,inhibitor,radiometric,50 nM,inhibition,43.1%
Nc1nc(Nc2ccc(S(N)(=O)=O)cc2)nn1C(=O)c1c(F)cccc1F,cell-free assay,,,0.5 µM,remaining signal,92.2%
CC1=C(C#N)[C@@H](c2ccc3[nH]nc(C)c3c2)C(C#N)=C(c2ccc(Cl)cc2)N1,cell-free assay,,competition with immobilised ligand,1 µM,remaining binding,100%
